Assay results published in ChEMBL document CHEMBL3421599, “Diterpene alkaloids with an aza-ent-kaurane skeleton from Isodon rubescens” (J Nat Prod, 2015).

What was measured:
[1] = test system: A549; assay: Cytotoxicity against human A549 cells after 48 hrs by MTT assay; type: functional, cell-based
How it was run: (§1)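 Cells seeded at 5000 to 10 000 per well, exposed to compounds at a range of concentrations for 48 h at 37 °C. MTT then added for 4 h at 37 °C under 5% CO2. Formazan dissolved in 10% SDS and absorbance read at 595 nm. Each concentration tested in triplicate. IC50 derived by the Reed and Muench method, with cisplatin as positive control.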

[2] = test system: MCF7; assay: Cytotoxicity against human MCF7 cells after 48 hrs by MTT assay; type: functional, cell-based; how it was run: as §1
[3] = test system: SMMC-7721; assay: Cytotoxicity against human SMMC7721 cells after 48 hrs by MTT assay; type: functional, cell-based; how it was run: as §1
[4] = test system: SW480; assay: Cytotoxicity against human SW480 cells after 48 hrs by MTT assay; type: functional, cell-based; how it was run: as §1
[5] = Cytotoxicity against human HL60 cells after 48 hrs by MTT assay; type: functional, cell-based, HL-60; how it was run: as §1
[6] = Homo sapiens, A549, 48 h, read-out: IC50
[7] = Homo sapiens, MCF7, 48 h, read-out: IC50
[8] = Homo sapiens, SMMC-7721, 48 h, read-out: IC50
[9] = Homo sapiens, SW480, 48 h, read-out: IC50
[10] = Homo sapiens, HL-60, 48 h, read-out: IC50

Measured: IC50

C=C1C(=O)[C@]23[C@H](O)[C@H]1CC[C@H]2[C@@]12C=N[C@@]3(O)[C@@H](O)[C@@H]1C(C)(C)CC[C@@H]2O
> 40 µM: [1]; [6] | [2]; [7] | [3]; [8] | [4]; [9] | [5]; [10]

C=C1C(=O)OC2CC1C[C@H]1[C@@H]2[C@@]23C=NC1(O)[C@@H](O)[C@@H]2C(C)(C)CC[C@@H]3O
Not Active: [1]; a549 | [2]; mcf7 | [3]; smmc-7721 | [4]; sw480 | [5]; hl-60

C=C1C(=O)O[C@H]2C[C@@H]1C[C@H]1[C@@H]2[C@@]23C(OC)O[C@@]1(O)[C@@H](O)[C@@H]2C(C)(C)CC[C@@H]3O (stereo not given in full)
Active: [1]; a549 | [2]; mcf7 | [3]; smmc-7721 | [4]; sw480 | [5]; hl-60

C=C1C(=O)[C@]23[C@H](O)[C@H]1CC[C@H]2[C@@]12CO[C@]3(O)[C@@H](O)[C@@H]1C(C)(C)CC[C@@H]2O [ORIDONIN]
7.2 µM: [1]; [6] | [2]; [7] | [3]; [8] | [4]; [9] | [5]; [10]
